Screening results from PubChem BioAssay.
CRFR2-BP antag: blocks CRF-induced signaling of the CRF-BP/CRF-R2 complex | HEK293 CRF-R2/CRF-BP, CRF-induced calcium fluorescence | inhibition, % at 11.8 µM | 350,000 tested, 0.59% active | AID 588475;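 active = inhibition of the ligand-induced calcium signal above about 50% at the single tested concentration, limit read from the data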
TAAR1 antag: human TAAR1 antagonism; CHO RD-HGA16 TAAR1, Fluo-8 calcium fluorescence, antagonist; 360,000 tested, 1.5% active; AID 624466; inhibition, % at 3 µM; Q96RJ0;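 active = inhibition above a per-plate cutoff, the mean inhibition of test compounds on that plate plus 3 SD, cut at about 49% in these data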
Target sequence (Q96RJ0 whole entry, looked up): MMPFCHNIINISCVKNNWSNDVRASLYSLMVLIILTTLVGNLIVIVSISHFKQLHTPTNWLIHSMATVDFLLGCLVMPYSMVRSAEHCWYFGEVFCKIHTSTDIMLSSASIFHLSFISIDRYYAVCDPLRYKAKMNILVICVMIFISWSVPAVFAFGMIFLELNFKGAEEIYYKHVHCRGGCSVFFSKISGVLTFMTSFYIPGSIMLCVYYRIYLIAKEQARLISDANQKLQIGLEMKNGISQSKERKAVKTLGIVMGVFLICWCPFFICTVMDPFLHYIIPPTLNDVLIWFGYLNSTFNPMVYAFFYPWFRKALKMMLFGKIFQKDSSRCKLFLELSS
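Test system: CHO RD-HGA16 cells bearing hTAAR1 | Reagent: β-PEA, EC80 | Compound dosing: 3 µM, single point | Schedule: Dye loading 75 min at 37 °C, then 30 min room temperature | Signal: Calcium fluorescence with Fluo-8 | Evaluation: Percent inhibition of PEA-evoked calcium signal, max/basal emission ratio | Control set: DMSO-only wells and EC80 β-PEA-stimulated wells | Repeats: Singlicate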
ANO1 block: blocks the mouse calcium-activated chloride channel TMEM16A; AID 588511; normalized B-score (activity score, 25-100; higher = stronger inhibition) at 10 µM; HEK293 TMEM16A/YFP iodide influx fluorescence, ionomycin; 310,000 tested, 1.2% active; Q8BHY3;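 active = ratio plate-corrected score three or more library SD toward inhibition, starting fluorescence score within five deviations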;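 note: score derived from kinetic fluorescence span divided by baseline fluorescence per well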
TAAR1 ag: human TAAR1 agonism; CHO RD-HGA16 TAAR1, Fluo-8 calcium fluorescence; vehicle wells 0%, saturating PEA agonist 100%; activation, % at 3 µM; 360,000 tested, 0.99% active; AID 624467;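 active = activation above the mean activation of all test compounds in the run plus 3 SD, cut at about 38% in these data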
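Signal – calcium-sensitive Fluo-8 signal, excitation 470-495, emission 515-575 nm · System – RD-HGA16 (CHO) cells co-expressing Gα16 and hTAAR1 · Incubation – 17-24 h seeding, 75 min 37 °C dye, 30 min RT · Compound dosing – 3 µM single concentration · Repeats – no replicates (n 1)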
ANO1 activ: activators or potentiators of mouse TMEM16A chloride channel | Q8BHY3 | HEK293 TMEM16A/YFP-H148Q/I152L, iodide quench fluorescence; hits give low values | B-score at 10 µM | 340,000 tested, 0.3% active | AID 623877;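 active = fluorescence-ratio B-score plate-corrected deviation score at least 3 library SD below zero, with starting fluorescence score within 5 deviations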;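 note: channel opened by trigger with iodide after compound preincubation; score built on the fluorescence ratio of max minus min over baseline; more negative score means more quench and so TMEM16A activation or potentiation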
CRFR2-BP ag: CRF-BP/CRF-R2 complex agonism | HEK293 CRF-R2/CRF-BP, calcium dye fluorescence (FLIPR); percent of saturating CRF peptide response | activation, % at 13.2 µM | 350,000 tested, 0.46% active | AID 588473;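 active = activation of at least 50%, plus an integration ratio under a set limit after plate pattern correction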
TAAR1 ag confirm: confirmation of human TAAR1 agonists; 2,400 tested, 82% active; CHO RD-HGA16 TAAR1, Fluo-8 calcium fluorescence; scaled: DMSO 0%, maximal phenethylamine 100%; shares compounds with TAAR1 ag; activation, % at 3 µM;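 active = activation above a cutoff set at the run's mean compound activation plus 3 SD, cut at about 39% in these data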
Ga16 ag counter: nonselective agonist in parental cells, TAAR1 agonist counter-screen. activation, % at 3 µM. 2,400 tested, 50% active. shares compounds with TAAR1 ag. AID 651787. CHO-Ga16 parental, Fluo-8 calcium fluorescence; normalized to maximal ATP response, DMSO zero;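 active = activation above the run cutoff, the mean activation over all tested wells plus 3 SD, cut at about 12% in these data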
TAAR1 desensitize: TAAR1 response desensitization, agonist counter-screen; shares compounds with TAAR1 ag; CHO RD-HGA16 hTAAR1, Fluo-8 calcium, beta-PEA response inhibition; inhibition, % at 3 µM; 2,400 tested, 46% active; AID 651951;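 active = inhibition above the run cutoff, the mean inhibition of all test compounds plus 3 SD, cut at about 49% in these data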;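 note: beta-PEA stimulus applied at its EC80; loss of beta-PEA calcium signal after compound pretreatment read as receptor desensitization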
Ga16 nonsel ant: nonselective Ga16 antagonism, counter-screen; shares compounds with TAAR1 ag; CHO-Ga16 ATP-induced calcium, Fluo-8 fluorescence; inhibition, % at 3 µM; 2,400 tested, 39% active; AID 651952;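 active = inhibition above the plate's mean compound inhibition plus 3 SD, computed per plate, cut at about 22% in these data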
Each line names hits and unclear results; the compound was inactive in the other large screens (follow-up assays come after a bar, where shown). An excerpt weighted towards active compounds, which were near 3.9% of everything screened.

Cc1ccc(CN2CC(=O)N3[C@H]4c5cc(C)ccc5OC[C@@H]4[C@H](c4ccccc4)[C@]3(C)C2=O)cc1	none (no result: ANO1 block)
CN1/C(=C\C=C2/C(=O)Oc3ccccc3C2=O)C(C)(C)c2ccccc21	TAAR1 antag 104.6, TAAR1 ag 612.2, CRFR2-BP ag 322.8 (no result: ANO1 activ) | TAAR1 ag confirm 330.6 | Ga16 ag counter 356.6 | TAAR1 desensitize 106.6 | Ga16 nonsel ant 102.8
CN(CC(=O)Nc1ccccc1Cl)C(=O)CCNC(=O)Nc1ccccc1	none (no result: TAAR1 antag, ANO1 block, TAAR1 ag) | Ga16 ag counter inactive | Ga16 nonsel ant inactive
Cc1ccc(OC(C)C(=O)Nc2ccc(S(=O)(=O)N3CCOCC3)cc2)cc1 (stereo unspecified)	TAAR1 ag 65.8 | TAAR1 ag confirm 77.4 | Ga16 ag counter 51.4 | TAAR1 desensitize inactive | Ga16 nonsel ant 32.6
CN1C(=O)Cc2cc(S(=O)(=O)Nc3ccc(N4CCOCC4)cc3)ccc21	none
CCOC(=O)c1c(NC(=O)COC(=O)CCOc2ccc(C)cc2)sc(C(=O)N(C)C)c1C	none
COC(=O)c1ccccc1SC(CC(=O)c1ccccc1)c1ccc(F)cc1 (stereo unspecified)	none
COC(=O)c1ccc(CN2C(=O)NC(Cc3c[nH]c4ccccc34)C2=O)cc1 (stereo unspecified)	none
Cc1nn(Cc2ccccc2)c(Cl)c1C(=O)OCC#N	none
COC(=O)C(/C=N/OCc1ccc([N+](=O)[O-])cc1)NC(=O)c1cccc(Cl)c1 (stereo unspecified)	TAAR1 antag 87.6, TAAR1 ag 94.8 | TAAR1 ag confirm 94.2 | Ga16 ag counter 51.1 | TAAR1 desensitize 78.0 | Ga16 nonsel ant 41.2
CCc1sc(C(=O)Nc2cccnc2)cc1Br	TAAR1 ag 65 | TAAR1 ag confirm 48 | Ga16 ag counter 33 | TAAR1 desensitize inactive | Ga16 nonsel ant inactive
Cc1[nH]c2ccccc2c1SCc1nnc(SCc2ccc(Cl)cc2)n1C	none
NC(N)=Nc1cc2ccccc2c2ccccc12	none (no result: CRFR2-BP antag, TAAR1 antag, TAAR1 ag, ANO1 activ, CRFR2-BP ag) | Ga16 ag counter inactive | Ga16 nonsel ant inactive
Nc1c(C(=O)NCc2ccc3c(c2)OCO3)nnn1Cc1ccc(Br)cc1	TAAR1 ag 65.5 | TAAR1 ag confirm 101.9 | Ga16 ag counter 46.5 | TAAR1 desensitize 76.3 | Ga16 nonsel ant 38.3
O=C(NCCCCc1ccccc1)c1cccc(NC(=O)c2ccccc2)c1	none (no result: ANO1 block, ANO1 activ)
Cc1ccc(NC(=O)C(Nc2ccccc2)c2ccccc2)cc1 (stereo unspecified)	none
COc1ccc(NC(=O)c2cc(Br)c(Br)s2)cn1	TAAR1 ag 71 | TAAR1 ag confirm 49 | Ga16 ag counter 42 | TAAR1 desensitize inactive | Ga16 nonsel ant inactive
CCOc1cc(CNCCc2ccc(S(N)(=O)=O)cc2)ccc1OCc1ccc(Cl)cc1	TAAR1 ag 68.6 | TAAR1 ag confirm 84.6 | Ga16 ag counter 46.0 | TAAR1 desensitize 91.3 | Ga16 nonsel ant 71.9
CS(=O)(=O)c1ccccc1-c1nnc(NC(=O)c2ccc(S(=O)(=O)N3CCCC3)cc2)o1	none
COc1ccc(CNc2nc3ccccc3n2CCN2CCCCC2)cc1	none
Cc1ccccc1Cn1nnc(C(=O)Nc2cccc(C)c2C)c1N	TAAR1 ag 65.9 | TAAR1 ag confirm 79.0 | Ga16 ag counter 31.0 | TAAR1 desensitize inactive | Ga16 nonsel ant inactive
COc1ccc(C(=O)NNC(=S)NC(=O)c2cccs2)cc1	TAAR1 ag 102.7 | TAAR1 ag confirm 66.7 | Ga16 ag counter 40.0 | TAAR1 desensitize inactive | Ga16 nonsel ant 25.7
O=C(O)C1C2C=CC(C2)C1C(=O)NCCCc1ccccc1 (stereo unspecified)	TAAR1 ag 76 | TAAR1 ag confirm 80 | Ga16 ag counter inactive | TAAR1 desensitize inactive | Ga16 nonsel ant inactive
CC(=O)C1CCC2C3CC=C4CC(SC(=N)N)CCC4(C)C3CCC12C (stereo unspecified)	TAAR1 antag 81, TAAR1 ag 84 (no result: ANO1 block) | TAAR1 ag confirm 111 | Ga16 ag counter 69 | TAAR1 desensitize 91 | Ga16 nonsel ant 53
Nc1nonc1-n1nnc(C(=O)N/N=C/c2ccc3c(c2)OCO3)c1-c1ccccc1	TAAR1 ag 75.2 | TAAR1 ag confirm 44.6 | Ga16 ag counter 26.3 | TAAR1 desensitize inactive | Ga16 nonsel ant inactive
COc1cc(CNCCc2ccccc2)ccc1OCc1ccc(Cl)nc1	TAAR1 ag 53.9 | TAAR1 ag confirm 70.6 | Ga16 ag counter inactive | TAAR1 desensitize inactive | Ga16 nonsel ant inactive
O=C(COC(=O)/C=C/c1ccc(Cl)cc1)Nc1ccccc1	TAAR1 ag 62 | TAAR1 ag confirm inactive | Ga16 ag counter inactive | TAAR1 desensitize inactive | Ga16 nonsel ant inactive
O=C(CNCCc1ccccc1)N1CCc2ccccc2C1	TAAR1 ag 81.0 | TAAR1 ag confirm 99.0 | Ga16 ag counter inactive | TAAR1 desensitize 89.0 | Ga16 nonsel ant inactive
CO[C@H]1CN(C)C(=O)c2cc(NC(=O)C3CCOCC3)ccc2OC[C@H](C)N(Cc2nccs2)C[C@H]1C	none (no result: CRFR2-BP antag, ANO1 block, ANO1 activ, CRFR2-BP ag)
Cc1ccc2cc(C=O)c(Cl)nc2c1	none
CCOC(=O)Cc1nnc(NC(=O)CSc2ccc(C)cc2)s1	TAAR1 ag 69 | TAAR1 ag confirm 58 | Ga16 ag counter 27 | TAAR1 desensitize inactive | Ga16 nonsel ant inactive
Cn1c(CNC(=O)C2CCCCC2)cc2cc(Cl)ccc21	TAAR1 antag 70.1, TAAR1 ag 64.7 | TAAR1 ag confirm inactive | Ga16 ag counter inactive | TAAR1 desensitize inactive | Ga16 nonsel ant inactive
